We go through 53 molecules from PubChem BioAssay AID504450 (Broad Institute, 2011).

Each structure is given as a SMILES string. Inconclusive results are not listed. Active and inactive are the calls of the source.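 Rule for the calls: active = signal falls, and half-maximal potency stays within ten times the top tested dose in every run; inconclusive = runs disagree, or a flat partial drop, or a poor fit; inactive = inactive every run, flat, wrong way or too weak.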

Tested on in one assay: not listed separately
The experiment in a line: cytotoxicity in HMLE_sh_eGFP control cells, dose response, counter-screen for breast cancer stem cell project, cell-based, luminescence, powder samples, set 4 (AID 504450). The conditions noted are these: HMLE_sh_eGFP viability, CellTiter-Glo luminescence, 72 h; at 30 µM (top of the series). The essentials: (§1)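 Material: HMLE breast epithelial cells expressing shRNA against eGFP (counterscreen line). Amount: 2000 cells/well. Compound dosing: 100 nL pinned compound. Incubation: compound exposure about 70-74 h at 37 °C, 5% CO2. Signal: CellTiter-Glo ATP luminescence, reagent diluted 1:3 in PBS, 12 min incubation. Benchmarks: DMSO neutral, puromycin positive.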
Consider `CC(C)c1ccc(/C=C/C(=O)Nc2ncc[nH]2)cc1`, for which the activity change, negative = viability loss was -18.2% (inactive). On to `O=C(/C=C/c1ccc(Cl)cc1)NC1=NCCS1`, for which the activity change, negative = viability loss was -4.58% (inactive).

Turning to `O=C(NC1=NCCS1)C1CC1c1ccccc1` (stereo not drawn), the activity change, negative = viability loss is 7.45% (inactive). Same read-out and setting: to `O=C(COc1ccc(Cl)cc1Cl)N/N=C/c1ccn[nH]1` belongs 6.79% (inactive); to `Cc1csc(NC(=O)c2ccc(CO)o2)n1`, 13.5% (inactive); to `O=C(N/N=C/c1ccc[nH]1)C1CC1c1ccccc1` (stereo not drawn), -2.24% (inactive). Same read-out and setting: the same measure for `O=S(=O)(/C=C/c1ccccc1)NC1=NCCS1`: 19.6% (inactive).

In the case of `Cc1ccc(C)c(OCC(=O)N/N=C/c2ccc[nH]2)c1`, the activity change, negative = viability loss is -10.1% (inactive). Same read-out and setting: to `Cc1cccc(C)c1OCC(=O)N/N=C/c1ccc[nH]1` belongs 8.5% (inactive); to `O=C(Nc1nccs1)c1ccc(COc2ccccc2)o1`, 5.29% (inactive). Same read-out and setting: the same measure for `O=C(COc1c(Cl)cc(Cl)cc1Cl)N/N=C/c1ccn[nH]1`: 0.468% (inactive). For the molecule `C/C(=C\c1ccccc1)C(=O)NC1=NCCS1`, the activity change, negative = viability loss is 12% (inactive).

For `O=C(NC1=NCCS1)/C(F)=C/c1ccccc1`, the activity change, negative = viability loss was 13.9% (inactive). Still for that read-out and setting: the same measure for `Cn1ccnc1NC(=O)c1ccc(COc2ccccc2)o1`: -18.4% (inactive). On the same count and under the same terms, the same measure for `COc1cccc(/C=C/C(=O)NC2=NCCS2)c1`: 1.9% (inactive); for `COc1ccccc1OCC(=O)N/N=C/c1ccc[nH]1`: 14.8% (inactive); for `O=C(/C=C/c1ccc(C(F)(F)F)cc1)NC1=NCCS1`: 11.7% (inactive). On the same count and under the same terms, the same measure for `O=C(N/N=C/c1ccn[nH]1)c1cc2ccccc2o1`: 16.4% (inactive); for `O=C(c1ccc(COc2ccccc2)o1)N1CCOCC1`: 5.39% (inactive).

The subject of another assay is HMLE_sh_eGFP viability, CellTiter-Glo luminescence, 72 h. The description is as above.
Conditions: not given
The procedure, abridged: as §1
The term AC50 denotes the midpoint of the concentration-response curve, whichever way the signal moves. Regarding `COc1cccc(OCc2ccc(C(=O)Nc3nc(C)cs3)o2)c1`, the half-maximal activity concentration (AC50) was 1.59 µM.

Turning to `CC(C)c1ccc(/C=C/C(=O)Nc2nccs2)cc1`, the AC50 was 7.26 µM. Still for that read-out and setting: the same measure for `O=C(CSc1cc(Cl)ccc1Cl)N/N=C/c1ccc[nH]1`: 18 µM. The same measure, in the same setting: the same measure for `Cc1csc(NC(=O)c2ccc(COc3ccccc3OC(F)(F)F)o2)n1`: 0.38 µM; for `CC[C@@H](C(=O)O)C1CC[C@H](C)C([C@@H](C)[C@H](O)[C@H](C)C(=O)[C@H](CC)C2O[C@]3(C=C[C@@H](O)[C@]4(CC[C@@](C)(C5CC[C@](O)(CC)[C@H](C)O5)O4)O3)[C@H](C)C[C@@H]2C)O1` (stereo partly drawn): 0.007 µM. Same read-out and setting: to `O=C(N/N=C/c1ccc[nH]1)C1COc2cc3ccccc3cc2O1` (stereo not drawn) belongs 18.9 µM; to `Cc1csc(NC(=O)c2ccc(COc3ccccc3C(F)(F)F)o2)n1`, 0.057 µM; to `Cc1csc(NC(=O)c2ccc(COc3cccc(F)c3)o2)n1`, 21.5 µM. `Cc1csc(NC(=O)c2ccc(COc3ccccc3F)o2)n1`: the AC50 is 0.151 µM. Still for that read-out and setting: to `O=C(COc1ccc2ccccc2c1Br)N/N=C/c1ccc[nH]1` belongs 3.03 µM; to `Cc1csc(NC(=O)c2ccc(COc3ccc(OC(F)(F)F)cc3)o2)n1`, 13.2 µM. The same measure, in the same setting: the same measure for `Cc1csc(NC(=O)c2ccc(COc3cccc(Cl)c3)o2)n1`: 6.6 µM; for `CC(C)(C)c1ccc(C2CC2C(=O)N/N=C/c2ccc[nH]2)cc1` (stereo not drawn): 2.14 µM; for `Cc1csc(NC(=O)c2ccc(COc3ccccc3Cl)o2)n1`: 0.163 µM. The same measure, in the same setting: to `CC(C)c1ccc(/C=C/C(=O)NCc2ccccc2)cc1` belongs 13.2 µM. For the molecule `Cc1csc(NC(=O)c2ccc(COc3ccc(C#N)cc3)o2)n1`, the AC50 was 12.7 µM. As for `CC(C)c1ccc(/C=C/C(=O)Nc2nncs2)cc1`, the concentration at half-maximal activity (AC50) was 9.97 µM. Same read-out and setting: the same measure for `Cc1csc(NC(=O)c2ccc(COc3ccc(C(F)(F)F)cc3)o2)n1`: 2.92 µM; for `COc1ccccc1OCc1ccc(C(=O)Nc2nc(C)cs2)o1`: 8.54 µM. As for `CC(C)c1ccc(/C=C/C(=O)Nc2nccn2C)cc1`, the AC50 is 5.97 µM. Still for that read-out and setting: the same measure for `Cc1csc(NC(=O)c2ccc(COc3cccc(OC(F)(F)F)c3)o2)n1`: 4.4 µM; for `O=C(COc1ccc2c(c1)OCO2)N/N=C/c1ccc[nH]1`: 20.9 µM; for `O=C(COc1ccc(Cl)cc1Br)N/N=C/c1ccc[nH]1`: 20.9 µM.

For the molecule `Cc1csc(NC(=O)c2ccc(COc3ccc(F)cc3)o2)n1`, the half-maximal activity concentration (AC50) is 28.5 µM. As for `O=C(Nc1ccccn1)c1ccc(COc2ccccc2)o1`, the AC50 is 29.7 µM. Same read-out and setting: the same measure for `Cc1csc(NC(=O)c2ccc(COc3ccccc3C#N)o2)n1`: 3.69 µM; for `CC(C)c1ccc(/C=C/C(=O)Nc2ccccn2)cc1`: 14.8 µM. Still for that read-out and setting: to `Cc1csc(NC(=O)c2ccc(COc3cccc(C#N)c3)o2)n1` belongs 15.4 µM; to `Cc1csc(NC(=O)c2ccc(COc3cccc(C(F)(F)F)c3)o2)n1`, 23.5 µM.

With `Cc1csc(NC(=O)c2ccc(COc3ccc(Cl)cc3)o2)n1`, the concentration at half-maximal activity (AC50) was 13 µM. Still for that read-out and setting: to `CC(C)(C)c1ccc(/C=C/C(=O)NC2=NCCS2)cc1` belongs 20.6 µM; to `O=C(/C=C/c1cccc(Cl)c1)NC1=NCCS1`, 21.5 µM; to `CC(C)c1ccc(/C=C/C(=O)N(C)Cc2ccccc2)cc1`, 9.01 µM. Still for that read-out and setting: the same measure for `O=C(Nc1nc2cccc(Cl)c2s1)c1ccc(COc2ccccc2)o1`: 9.36 µM.
